MrgX1 ag = agonists of human MrgX1 receptor. Q96LB2. MrgX1-HEK293 cells, Fluo-4 calcium fluorescence, agonist mode; stronger effect = higher value. B-score at 10 µM. hit rate 0.44% among 310,000;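 active = calcium response B-score plate-corrected fluorescence ratio at least 3 library SD, with starting fluorescence B-score inside 5 SD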
Target sequence (Q96LB2 whole entry, looked up): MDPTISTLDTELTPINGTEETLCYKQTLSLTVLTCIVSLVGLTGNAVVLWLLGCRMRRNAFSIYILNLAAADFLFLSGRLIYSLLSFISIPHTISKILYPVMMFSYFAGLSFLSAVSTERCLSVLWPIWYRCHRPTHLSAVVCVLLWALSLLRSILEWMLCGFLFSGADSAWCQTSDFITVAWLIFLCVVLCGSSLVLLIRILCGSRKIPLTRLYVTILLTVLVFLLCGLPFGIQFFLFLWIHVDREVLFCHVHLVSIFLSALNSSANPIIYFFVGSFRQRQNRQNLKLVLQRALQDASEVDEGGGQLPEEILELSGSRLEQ
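Test system: Stable human MrgX1 HEK293 cell line | Schedule: Overnight plating before 1 h dye loading | Read-out basis: Baseline-normalised fluorescence change ratio, B-scored | Detection: Kinetic calcium dye fluorescence, Fluo-4 NW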
MrgX1 allo act = allosterically activates human MrgX1 receptor signaling | Q96LB2 | MrgX1-HEK293, Fluo-4 calcium flux, FDSS; stronger effect = higher value | B-score at 10 µM | hit rate 0.63% among 310,000;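 active = plate-corrected calcium response at least 3 library SD above typical, normal starting fluorescence, not activating the receptor alone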;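 note: compound read alongside a low EC10 to EC30 dose of BAM8-22 agonist; peak minus trough fluorescence over baseline measured at the second addition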
RGS4 act = potentiators or activators of RGS4 | hit rate 0.92% among 310,000 | B-score at 10 µM | AID 463111 | HEK293 M3R/inducible RGS4, carbachol calcium flux Fluo4; stronger effect = lower value;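 active = B-score of the integrated calcium signal more than 4 SD below the library mean, with starting fluorescence not abnormally high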;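 note: negative B-score means reduced calcium response which marks RGS4 activation or potentiation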
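Test system: HEK293 cells with stable M3R and inducible RGS4; also added: carbachol at ECmax as muscarinic agonist stimulus; schedule: dye loading 30 min 37 °C, buffer rest 30 min RT; technique: kinetic calcium fluorescence imaging with Fluo4-AM dye, 2 µM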
RGS4 block = human RGS4 inhibition; HEK293 M3R/RGS4 inducible, Fluo-4 calcium flux; stronger effect = higher value; triggered by carbachol at its EC20; hit rate 0.45% among 310,000; B-score at 10 µM; P49798;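 active = B-score, a plate-corrected calcium signal, over three deviations above library mean, with baseline fluorescence within five deviations of library mean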;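 note: RGS4 expression induced by doxycycline in cells with stable M3 receptor; B-score is computed from the integrated fluorescence ratio over baseline after carbachol; higher B-score means a larger calcium signal and so more RGS4 inhibition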
Target sequence (P49798 whole entry, looked up): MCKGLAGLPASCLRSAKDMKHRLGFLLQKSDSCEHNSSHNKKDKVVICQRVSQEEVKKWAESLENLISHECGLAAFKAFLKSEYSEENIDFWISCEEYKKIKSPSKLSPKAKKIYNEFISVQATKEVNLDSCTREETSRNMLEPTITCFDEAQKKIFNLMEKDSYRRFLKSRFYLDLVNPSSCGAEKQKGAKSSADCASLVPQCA
MrgX1 antag = human MrgX1 receptor antagonism, primary screen; B-score at 10 µM; AID 588676; Q96LB2; MRGX1-HEK293 calcium flux, Fluo-4, BAM8-22 antagonism; stronger effect = lower value; hit rate 1.3% among 310,000;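 active = calcium-response B-score plate-corrected more than 3 library SD below zero, starting fluorescence within 5 deviations, no agonist response on first addition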;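 note: peak minus trough fluorescence over baseline after final BAM8-22 challenge near maximal dose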
MrgX1 antag conf = reconfirmed antagonist of human MrgX1 receptor signaling; shares compounds with MrgX1 antag; MrgX1-HEK293, BAM8-22 calcium flux, Fluo-4; stronger effect = lower value; remaining BAM8-22 calcium response % of control (stronger effect = lower value), % at 10 µM; hit rate 19% among 2,300;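 active = remaining agonist calcium response no higher than 100% minus 3 SD of agonist-only control wells, with starting fluorescence near control levels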;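 note: agonist BAM8-22 given at a near maximal EC90 to ECmax level; peak minus minimum fluorescence divided by baseline after agonist addition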
HEK293 Ca flux = counter-screen for MrgX1 antagonists: effect in parental HEK293 cells | shares compounds with MrgX1 antag | Fluo-4 calcium fluorescence, FDSS | fluorescence ratio F(max-min)/F0 at 10 µM | hit rate 2% among 4,000;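 active = duplicate-averaged calcium fluorescence ratio at least three times the standard deviation of buffer wells, a nonspecific response in parental cells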
HEK293 Ca counter = counter-screen for MrgX1 allosteric activators: effect in parental HEK293 cells | AID 624114 | fluorescence ratio F(max-min)/F0 at 10 µM | shares compounds with MrgX1 antag | parental HEK293 calcium flux, Fluo-4 fluorescence ratio; stronger effect = higher value | hit rate 0.4% among 4,000;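 active = calcium fluorescence ratio, averaged over duplicates, at least 3 SD of the buffer-well ratio, meaning a nonspecific response in receptor-free cells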;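 note: untransfected parental HEK293 lacking MrgX1 used as counterscreen for MrgX1 allosteric activators; fluorescence change taken during the second addition on a kinetic imager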
HEK293 Ca cntr2 = activity in parental HEK293 cells lacking MrgX1 receptor. hit rate 8.7% among 4,000. shares compounds with MrgX1 antag. AID 624115. fluorescence ratio F(max-min)/F0 at 10 µM. Fluo-4 calcium fluorescence (FDSS); stronger effect = higher value;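 active = calcium fluorescence ratio at least three times the spread of buffer wells, meaning a non-specific response in parental cells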
A number is an active result; i = inactive; nt = not tested or not shown; ! = not confirmed by another sample. A selection: hits, their analogues and other compounds. The true share with any hit is near 3.5%.

SMILES	MrgX1 ag	MrgX1 allo act	RGS4 act	RGS4 block	MrgX1 antag	MrgX1 antag conf	HEK293 Ca flux	HEK293 Ca counter	HEK293 Ca cntr2
N#CCC(=O)Nn1c(=S)[nH]c2ccccc2c1=O	i	i	i	i	i	nt	nt	nt	nt
CC1CCN(c2nc3nonc3nc2Nc2ccc(F)cc2)CC1	i	i	i	i	i	nt	nt	nt	nt
O=C(CSCc1nc2ccccc2[nH]1)Nc1ccc2ccccc2c1	i	i	i	i	-4.9	i	i	i	i
CCCCN(C(=O)/C=C/c1ccc(OC)cc1)C1CCS(=O)(=O)C1 (stereo not drawn)	i	i	i	i	i	nt	nt	nt	nt
C[C@@]12C(=O)Nc3cc(F)ccc3C(=O)N1[C@H]1c3ccccc3OC[C@@H]1[C@@H]2c1ccccc1	i	i	nt	nt	-6.24	82.4%	i	i	i
Cc1nc(NCc2ccccn2)c2c3c(sc2n1)CCCC3	i	i	i	i	-5.2	i	i	i	i
COc1ccccc1NC(=O)C1=C(C)Nc2nc(-c3cccs3)nn2C1c1cccnc1 (stereo not drawn)	i	i	i	i	-5.22	i	i	i	i
CCC(=O)Nc1nnc(-c2cccs2)s1	i	i	i	i	-5.1	i	i	i	i
O=C(Nn1c(COc2ccccc2)nc2ccccc2c1=O)C(Cl)(Cl)Cl	i	i	i	i	i	nt	nt	nt	nt
c1ccc(-c2onc(-c3ccco3)c2-c2ccc3[nH]ccc3c2)cc1	i	i	i	i	i	nt	nt	nt	nt
O=C(c1ccccc1)c1c(O)nc(-c2ccccc2)n(-c2ccccc2)c1=O	i	i	i	i	-8	i	i	i	i
O=C(NCc1ccccc1)c1c[nH]c2cc3c(cc2c1=O)OCCO3	i	i	i	i	-5.47	i	i	i	i
Cc1ccc(C)c(S(=O)(=O)Nc2ccc3scnc3c2)c1	i	i	i	i	i	nt	nt	nt	nt
COC(=O)c1c[nH]c(=O)c2ccccc12	i	i	i	i	-5.7	i	i	i	i
C=CCn1c(C)nnc1SCC(=O)Nc1oc(C)c2c(C)n[nH]c(=O)c12	i	i	i	i	-5.3	i	i	i	i
COc1ccc(NC(=O)CSc2nc(=O)n(CCN3CCOCC3)c3c2CCC3)c(OC)c1	i	i	i	i	-7.6	i	i	i	i
COc1ccccc1NS(=O)(=O)c1cccc(C(=O)N(C)Cc2cccs2)c1	i	i	i	i	i	nt	nt	nt	nt
COc1ccc(CNC(=O)CN(C)S(=O)(=O)c2ccc(Cl)cc2)cc1	i	i	i	i	i	nt	nt	nt	nt
Cn1cc([N+](=O)[O-])c(C(=O)NC2CCCCCCC2)n1	i	i	i	i	i	nt	nt	nt	nt
COc1cccc2c1O/C(=N\O)C(C(=O)Nc1ccc(C)cc1)C2 (stereo not drawn)	i	i	i	i	i	nt	nt	nt	nt
CC(=O)c1sc(NC(=O)COc2ccc(Cl)cc2Cl)nc1C	i	i	i	i	-4.7	i	i	i	i
CN1CCN(CC#CC(C)(O)C2CC3C=CC2C3)CC1 (stereo not drawn)	i	i	i	i	i	nt	nt	nt	nt
Nc1nc(N)c(Cc2ccc(Cl)cc2Cl)c(N)n1	i	i	i	i	-4.8	71%	i	i	i
CCOc1ccc(OCCC(=O)OCC(=O)NC(C)c2ccccc2)cc1 (stereo not drawn)	i	i	i	i	i	nt	nt	nt	nt
Cc1cc(C)nc(NS(=O)(=O)c2ccc(N)cc2)n1	i	i	i	i	-4.7!	i	i	i	i
Cc1nnc(NC(=O)c2ccc(S(=O)(=O)N3CCCCCC3)cc2)o1	i	i	i	i	-12	i	i	i	i
O=C(Nc1ccc(OCC(F)(F)C(F)F)c(C(F)(F)F)c1)c1ccccc1O	i	i	i	i	-5.7	i	i	i	i
